# Test results taken from paper PMC6039208 (Clinical and Translational Science, 2018).
# Tests used:
# FLT3‐ITD [1] = details: cited from earlier work
# [2] = Population PK model of sorafenib and its N‐oxide metabolite in patients with AML; assay type: in vivo, human
# FLT3‐ITD [3] = molecular target: T1, FLT3‐ITD (Homo sapiens, UniProt P36888); test: Exposure‐response; assay type: cell-based; details: doses given in this study (400 or 600 mg b.i.d.)
# T1 sequence (P36888 27-993): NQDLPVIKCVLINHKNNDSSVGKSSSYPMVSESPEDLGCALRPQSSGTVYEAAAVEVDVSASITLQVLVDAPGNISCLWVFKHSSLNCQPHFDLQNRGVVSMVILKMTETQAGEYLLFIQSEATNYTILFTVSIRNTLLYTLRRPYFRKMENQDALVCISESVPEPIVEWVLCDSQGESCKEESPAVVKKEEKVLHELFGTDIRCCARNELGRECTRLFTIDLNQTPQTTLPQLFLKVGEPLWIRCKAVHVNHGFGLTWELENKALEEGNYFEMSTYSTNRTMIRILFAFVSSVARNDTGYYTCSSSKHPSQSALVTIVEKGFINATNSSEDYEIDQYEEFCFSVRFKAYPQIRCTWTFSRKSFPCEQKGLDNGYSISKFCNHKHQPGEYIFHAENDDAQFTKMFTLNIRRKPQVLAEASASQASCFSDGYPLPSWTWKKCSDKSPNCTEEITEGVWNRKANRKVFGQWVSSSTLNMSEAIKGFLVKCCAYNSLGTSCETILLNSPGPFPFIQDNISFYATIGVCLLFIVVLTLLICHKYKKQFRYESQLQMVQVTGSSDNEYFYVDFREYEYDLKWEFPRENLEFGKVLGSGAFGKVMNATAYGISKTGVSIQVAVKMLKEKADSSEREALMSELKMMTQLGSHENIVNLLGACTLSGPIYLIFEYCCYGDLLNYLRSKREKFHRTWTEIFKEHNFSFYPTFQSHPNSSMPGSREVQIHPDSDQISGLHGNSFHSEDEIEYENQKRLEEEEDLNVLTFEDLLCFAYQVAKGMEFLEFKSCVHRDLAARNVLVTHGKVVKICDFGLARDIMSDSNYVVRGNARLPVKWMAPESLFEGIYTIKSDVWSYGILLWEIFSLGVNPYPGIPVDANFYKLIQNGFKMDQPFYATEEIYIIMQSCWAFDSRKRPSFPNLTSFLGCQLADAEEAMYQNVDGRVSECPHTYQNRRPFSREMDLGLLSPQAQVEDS
# ERK = test: Exposure‐response; assay type: cell-based, human; details: for Imax,ERK, maximum inhibitory effect on ERK activity: as fraction
# Procedure, shortened: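 Ex vivo ERK activity in FLT3‑ITD TF‑1 cells was read by Western blot as percent of each patient's baseline (100%). An inhibitory Emax model versus metabolite‑adjusted concentration was fitted sequentially to the PK model by FOCE‑I, with Imax estimated.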
# [4] = cited from earlier work
# [5] = cited from earlier work; remark: listed apart in the source
# CYP3A4 = CYP3A4 (Homo sapiens, UniProt P08684); assay type: in vivo; details: patients with AML
# CYP3A4, sequence (P08684 whole entry): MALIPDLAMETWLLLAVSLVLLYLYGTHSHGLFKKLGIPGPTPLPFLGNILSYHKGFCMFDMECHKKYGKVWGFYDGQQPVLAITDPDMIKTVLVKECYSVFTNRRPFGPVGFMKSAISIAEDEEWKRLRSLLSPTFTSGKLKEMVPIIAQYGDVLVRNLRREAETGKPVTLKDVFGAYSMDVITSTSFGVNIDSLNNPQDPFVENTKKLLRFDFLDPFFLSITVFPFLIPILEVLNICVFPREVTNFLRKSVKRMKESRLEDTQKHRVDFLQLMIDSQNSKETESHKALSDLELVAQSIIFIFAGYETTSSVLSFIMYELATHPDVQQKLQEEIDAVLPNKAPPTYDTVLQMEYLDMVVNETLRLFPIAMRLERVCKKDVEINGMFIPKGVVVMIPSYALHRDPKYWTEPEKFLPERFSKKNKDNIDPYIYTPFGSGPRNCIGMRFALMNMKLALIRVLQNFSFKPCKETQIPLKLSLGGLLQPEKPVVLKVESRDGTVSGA
# [6] = FOCE‐I estimate, typical value at 80 kg
smiles,measurement,setting,value
CNC(=O)c1cc(Oc2ccc(NC(=O)Nc3ccc(Cl)c(C(F)(F)F)c3)cc2)cc[n+]1[O-] [sorafenib N‐oxide],"fold more potent than the parent drug, FLT3‐ITD potency","FLT3‐ITD [1]; in vitro study, N‐oxide vs sorafenib",14.59 fold
same,"CLm, clearance of the N‐oxide metabolite",[2]; [6],116 L/h
same,"V7, apparent volume of distribution (compartment A7) of the N‐oxide metabolite",[2]; [6],89.80 L
same,"CLm, clearance of the N‐oxide metabolite","[2]; median of 1,000 bootstraps",123 L/h
same,"V7, apparent volume of distribution (compartment A7) of the N‐oxide metabolite","[2]; median of 1,000 bootstraps",94.50 L
CNC(=O)c1cc(Oc2ccc(NC(=O)Nc3ccc(Cl)c(C(F)(F)F)c3)cc2)ccn1 [sorafenib],extent of FLT3‐ITD activity inhibition,FLT3‐ITD [3],fully inhibited
same,"Imax,ERK, maximum inhibitory effect on ERK activity",ERK; FOCE‐I estimate,0.84
same,extent of ERK activity inhibition,ERK; doses given in this study (400 or 600 mg b.i.d.),could not be completely inhibited
same,"Imax,ERK, maximum inhibitory effect on ERK activity","ERK; median of 1,000 bootstraps",0.82
same,in vitro FLT3‐ITD inhibitory activity compared with midostaurin,FLT3‐ITD [1],fourfold higher
same,dose‐limiting toxicity rate,"[4]; 400 mg b.i.d. regimen, 2/9 patients, original clinical trial ref 9",~20%
same,proportion of patients with AML able to adhere to dosing,[4]; continuous 400 mg b.i.d.,18%
same,dose above which saturable absorption occurs,[5],over 400 mg
same,time to steady‐state,[5],≤ 7 days
same,"K64, release rate constant from gallbladder back to the gastrointestinal track",[2]; FOCE‐I estimate,0.173 h⁻¹
same,"TENT, time controller of enterohepatic recirculation (time after dose)",[2]; FOCE‐I estimate,5.48 h
same,"fENT, fraction of sorafenib that goes through enterohepatic circulation",[2]; FOCE‐I estimate,50.20%
same,"Ka, absorption rate constant","[2]; FOCE‐I estimate, patients with AML, oral",3.75 h⁻¹
same,clearance,"[2]; human, plasma, oral, CL, total clearance, median of 1,000 bootstraps",237 mL/min
same,fraction unbound,"[2]; human, plasma, oral, fu, %fraction of unbound sorafenib, FOCE‐I estimate",0.0181
same,"K64, release rate constant from gallbladder back to the gastrointestinal track","[2]; median of 1,000 bootstraps",0.17 h⁻¹
same,"Ka, absorption rate constant","[2]; median of 1,000 bootstraps",3.78 h⁻¹
same,"TENT, time controller of enterohepatic recirculation (time after dose)","[2]; median of 1,000 bootstraps",5.47 h
same,"fENT, fraction of sorafenib that goes through enterohepatic circulation","[2]; median of 1,000 bootstraps",50.20%
same,concentration dependence of plasma protein binding,[2]; within the observed concentration range,concentration independent
C[C@@H](c1ncncc1F)[C@](O)(Cn1cncn1)c1ccc(F)cc1F [voriconazole],change in sorafenib exposure in the presence of the inhibitor,CYP3A4,no change
